Assay results of several laboratories.
Organism: Enterococcus faecium

For `O=C(O)c1cccc(-n2c(/C=C/c3ccc(F)c(Cl)c3)nc3ccccc3c2=O)c1`, the MIC was over 128 µg/mL (microbial growth, broth dilution; NCTC7171).
The MIC of `O=C(O)COc1ccc(Oc2ccc(-c3noc(-c4ccc(O)cc4)n3)cc2)cc1` is reported as over 32 µg/mL (microbial growth, broth dilution; 24 h).
The MIC of `O=C(N[C@H](CO)[C@H](O)c1ccc([N+](=O)[O-])cc1)C(Cl)Cl` is reported as 3.9 µg/mL (microbial growth, broth dilution; VRE).
`Cc1cc(/C=C2\Sc3ccccc3N2CCCN2CCC(C)CC2)c2ccccc2[n+]1C.[I-]` gave an MBC of over 64 µg/mL (microbial killing; ATCC700221).
`CN(C)CCc1ccc(Oc2ccc(-c3noc(-c4ccc(O)cc4)n3)cc2)cc1` has an MIC of 4 µg/mL (microbial growth, broth dilution; 24 h).
`O=C(Nc1ccc2c(c1)OC(F)(F)O2)Nc1ccc(Cl)c(C(F)(F)F)c1` has an MIC of 1 µM (microbial growth).
The MIC of `O=c1c2cnccc2nc(/C=C/c2ccc(Cl)cc2)n1-c1cccc(O)c1` is reported as over 128 µg/mL (microbial growth, broth dilution; NCTC7171).
For `CNC(=O)c1cc(Oc2ccc(NC(=O)Nc3ccc(Cl)c(C(F)(F)F)c3)cc2)ccn1`, the MIC was over 100 µM (microbial growth).
`O=C(O)CCc1ccc(Oc2ccc(-c3noc(-c4ccc(O)cc4)n3)cc2)cc1` gave an MIC of over 32 µg/mL (microbial growth, broth dilution; 24 h).
For `CC1CCN(CCCN2/C(=C/c3cc[n+](C)c4ccccc34)Sc3ccccc32)CC1.[I-]`, the MBC was 128 µg/mL (microbial killing; ATCC700221).
For `CC(=O)OCc1cccc(-n2c(/C=C/c3ccc(C#N)cc3)nc3ccccc3c2=O)c1`, the MIC was over 128 µg/mL (microbial growth, broth dilution; NCTC7171).
